Results published in ChEMBL document CHEMBL1138222, “9-Benzylidene-naphtho[2,3-b]thiophen-4-ones as novel antimicrotubule agents-synthesis, antiproliferative activity, and inhibition of tubulin polymerization” (J Med Chem, 2006).
The source made the active and inactive calls. The rule behind the calls is not given here.

How the values were obtained:
[1] = Cell cycle arrest in KB/HeLa cells by accumulation at S phase at 31.6 nM; format: functional, cell-based; details: Homo sapiens
In short: (§1)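 Subconfluent KB/HeLa cells were treated with a concentration series for 24 h at 37 °C, then detached and fixed in 70% ethanol. DNA was stained with propidium iodide alongside RNase digestion and measured by flow cytometry. Phase fractions came from cell-cycle modelling software, and IC50 from nonlinear regression.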

[2] = Cell cycle arrest in KB/HeLa cells by accumulation at S phase at 100 nM; format: functional, cell-based; details: Homo sapiens; in short: as §1
[3] = Cell cycle arrest in KB/HeLa cells by accumulation at S phase at 316 nM; format: functional, cell-based; details: Homo sapiens; in short: as §1
[4] = Cell cycle arrest in KB/HeLa cells by accumulation at G2/M phase at 0.1 nM; format: functional, cell-based; details: Homo sapiens; in short: as §1
[5] = Cell cycle arrest in KB/HeLa cells by accumulation at G2/M phase at 0.3 nM; format: functional, cell-based; details: Homo sapiens; in short: as §1
[6] = Cell cycle arrest in KB/HeLa cells by accumulation at G2/M phase at 1 nM; format: functional, cell-based; details: Homo sapiens; in short: as §1
[7] = Cell cycle arrest in KB/HeLa cells by accumulation at G2/M phase at 3.16 nM; format: functional, cell-based; details: Homo sapiens
[8] = Cell cycle arrest in KB/HeLa cells by accumulation at G2/M phase at 10 nM; format: functional, cell-based; details: Homo sapiens; in short: as §1
[9] = Cell cycle arrest in KB/HeLa cells by accumulation at G2/M phase at 31.6 nM; format: functional, cell-based; details: Homo sapiens; in short: as §1
[10] = Cell cycle arrest in KB/HeLa cells by accumulation at G2/M phase at 100 nM; format: functional, cell-based; details: Homo sapiens; in short: as §1
[11] = Cell cycle arrest in KB/HeLa cells by accumulation at G2/M phase at 316 nM; format: functional, cell-based; details: Homo sapiens; in short: as §1
[12] = Cell cycle arrest in KB/HeLa cells by accumulation at G1 phase at 0.1 nM; format: functional, cell-based; details: Homo sapiens; in short: as §1
[13] = Cell cycle arrest in KB/HeLa cells by accumulation at G1 phase at 0.3 nM; format: functional, cell-based; details: Homo sapiens; in short: as §1
[14] = Cell cycle arrest in KB/HeLa cells by accumulation at G1 phase at 1 nM; format: functional, cell-based; details: Homo sapiens; in short: as §1
[15] = Cell cycle arrest in KB/HeLa cells by accumulation at G1 phase at 3.16 nM; format: functional, cell-based; details: Homo sapiens; in short: as §1
[16] = Cell cycle arrest in KB/HeLa cells by accumulation at G1 phase at 10 nM; format: functional, cell-based; details: Homo sapiens; in short: as §1
[17] = Cell cycle arrest in KB/HeLa cells by accumulation at G1 phase at 31.6 nM; format: functional, cell-based; details: Homo sapiens; in short: as §1
[18] = Cell cycle arrest in KB/HeLa cells by accumulation at G1 phase at 100 nM; format: functional, cell-based; details: Homo sapiens; in short: as §1
[19] = Cell cycle arrest in KB/HeLa cells by accumulation at G1 phase at 316 nM; format: functional, cell-based; details: Homo sapiens; in short: as §1
K562 [20] = assay: Antiproliferative activity against human K562 cell line; format: functional, cell-based
[21] = Cell cycle arrest in KB/HeLa cells by accumulation at G2/M phase; format: functional, cell-based; details: Homo sapiens; in short: as §1
K562 [22] = assay: Cell cycle arrest in K562 cells by accumulation at G2/M phase at 0.03 uM; format: functional, Homo sapiens
In short: (§2)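 K562 leukaemia cells were exposed to compound for 24 h at 37 °C, pelleted, and washed in PBS. They were fixed in ice-cold 70% ethanol for 30 min at 4 °C. Staining was 30 min in the dark with propidium iodide (0.2 mg/mL) plus RNase (2 mg/mL) in PBS. DNA content was measured by flow cytometry with 488 nm argon laser excitation.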

K562 [23] = assay: Cell cycle arrest in K562 cells by accumulation at G2/M phase at 0.06 uM; format: functional, Homo sapiens; in short: as §2
K562 [24] = assay: Cell cycle arrest in K562 cells by accumulation at G2/M phase at 0.1 uM; format: functional, Homo sapiens; in short: as §2
Tubulin (Homo sapiens) [25] = target: T1, Tubulin (Homo sapiens) (UniProt P68371+Q9H4B7+P0DPH7+P68366+Q13509+Q71U36+P04350+Q3ZCM7+P07437+P68363+Q9BQE3+Q6PEY2+Q13885+Q9BVA1+Q9BUF5); assay: Displacement of [3H]colchicine from tubulin by SPA assay; format: protein-complex assay
Tubulin (Homo sapiens) [26] = target: T1, Tubulin (Homo sapiens); assay: Displacement of [3H]paclitaxel from tubulin by SPA assay; format: protein-complex assay
P388 [27] = assay: Inhibition of P388 cells growth subcutaneously implanted in CD2F1 mouse at 25 mg/kg, ip after 7 days; format: functional, organism-based; parameters: dose 25 mg/kg
In short: (§3)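 Female CD2F1 mice aged 5-6 weeks received ~1 mm3 P388 tumour fragments subcutaneously on day 0. Dosing was intraperitoneal at 0.1 mL/10 g on days 5, 12 and 19, at 100, 50 or 25 mg/kg; controls received DMSO vehicle. Body weight and subcutaneous tumour growth were recorded three times per week.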

P388 [28] = assay: Inhibition of P388 cells growth subcutaneously implanted in CD2F1 mouse at 50 mg/kg, ip between 9 to 14 days; format: functional, organism-based; parameters: dose 50 mg/kg; in short: as §3
Tubulin = Tubulin (Sus scrofa, UniProt P02554+P02550); assay: Inhibition of tubulin polymerization in porcine brain
[29] = Antiproliferative activity against KB/HeLa cells by XTT assay after 48 hrs; format: functional, cell-based; details: Homo sapiens
In short: (§4)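 Tumour cell lines were seeded at 1 × 10^3 to 8 × 10^4 cells/well for logarithmic growth and exposed to a concentration series for 48 h. Proliferation was read as cellular metabolic activity by XTT. IC50 came from dose-response curves by nonlinear regression, with at least two replicates.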

SK-OV-3 = assay: Antiproliferative activity against SKOV3 cells by XTT assay after 48 hrs; format: functional, cell-based; details: Homo sapiens, SK-OV-3, 48 h; in short: as §4
SF-268 = assay: Antiproliferative activity against SF268 cells by XTT assay after 48 hrs; format: functional, cell-based; details: Homo sapiens, SF-268, 48 h; in short: as §4
NCI-H460 = assay: Antiproliferative activity against NCI-H460 cells by XTT assay after 48 hrs; format: functional, cell-based; details: Homo sapiens, NCI-H460, 48 h; in short: as §4
RKO [30] = assay: Antiproliferative activity against RKO cells with ectopic-induced p27kip1-expression by XTT assay after 48 hrs; format: functional, cell-based; details: Homo sapiens
In short: (§5)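 RKO colon adenocarcinoma cells carry an ecdysone-inducible p27kip1 vector. On day 1 they were plated with 3 µM ponasterone A (induced, 2 × 10^4 cells/well) or without it (not induced, 6 × 10^3 cells/well) and held 24 h at 37 °C. Compound or DMSO control was then added for 48 h at 37 °C, followed by a standard XTT read-out.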

RKO [31] = assay: Antiproliferative activity against RKO cells by XTT assay after 48 hrs; format: functional, cell-based; details: Homo sapiens; in short: as §5
MDR = assay: Antiproliferative activity against LT12 MDR cells by XTT assay after 48 hrs; format: functional, cell-based; details: Rattus norvegicus; in short: as §4
L1210 [32] = assay: Antiproliferative activity against L1210 cells by XTT assay after 48 hrs; format: functional, cell-based; details: Mus musculus, L1210, 48 h; in short: as §4
L1210 [33] = assay: Antiproliferative activity against L1210 VCR cells by XTT assay after 48 hrs; format: functional, cell-based; details: Mus musculus, L1210, 48 h; in short: as §4
P388 [34] = assay: Antiproliferative activity against P388 cells by XTT assay after 48 hrs; format: functional, cell-based; details: Mus musculus, P388, 48 h; in short: as §4
P388 [35] = assay: Antiproliferative activity against P388 ADR cells by XTT assay after 48 hrs; format: functional, cell-based; details: Mus musculus, P388, 48 h; in short: as §4
Mus musculus [36] = assay: Increase in survival of CD2F1 mouse subcutaneously implanted with P388 cells at 100 mg/kg after 21 days; format: functional; details: route intraperitoneal
Mus musculus [37] = assay: Increase in survival of CD2F1 mouse subcutaneously implanted with P388 cells at 50 mg/kg after 21 days; format: functional; details: route intraperitoneal
Mus musculus [38] = assay: Increase in survival of CD2F1 mouse subcutaneously implanted with P388 cells at 25 mg/kg after 21 days; format: functional; details: route intraperitoneal
[39] = Cell cycle arrest in KB/HeLa cells by accumulation at S phase at 0.1 nM; format: functional, cell-based; details: Homo sapiens; in short: as §1
[40] = Cell cycle arrest in KB/HeLa cells by accumulation at S phase at 0.3 nM; format: functional, cell-based; details: Homo sapiens; in short: as §1
[41] = Cell cycle arrest in KB/HeLa cells by accumulation at S phase at 1 nM; format: functional, cell-based; details: Homo sapiens; in short: as §1
[42] = Cell cycle arrest in KB/HeLa cells by accumulation at S phase at 3.16 nM; format: functional, cell-based; details: Homo sapiens; in short: as §1
[43] = Cell cycle arrest in KB/HeLa cells by accumulation at S phase at 10 nM; format: functional, cell-based; details: Homo sapiens; in short: as §1
cells = details: Rattus norvegicus, LT12, 48 h

COc1cc(/C=C2/c3ccccc3C(=O)c3ccsc32)cc(OC)c1O
Activity [1]: 26%
Activity [2]: 16.2%
Activity [3]: 9.8%
Activity [4]: 9.7%
Activity [5]: 9.1%
Activity [6]: 8.4%
Activity [7]: 9.2%
Activity [8]: 8.8%
Activity [9]: 8.6%
Activity [10]: 52.2%
Activity [11]: 89.5%
Activity [12]: 65.8%
Activity [13]: 65.6%
Activity [14]: 65.7%
Activity [15]: 66.3%
Activity [16]: 64.8%
Activity [17]: 65.4%
Activity [18]: 31.7%
Activity [19]: 0.8%
IC50 (K562 [20]): 50 nM
EC50 [21]: 98 nM
Activity (K562 [22]): 23%
Activity (K562 [23]): 55%
Activity (K562 [24]): 72%
Activity (Tubulin (Homo sapiens) [25]): 0.27 µM
Activity (Tubulin (Homo sapiens) [26]): inactive
Activity (P388 [27]): Active
Activity (P388 [28]): Active
IC50 (Tubulin): 380 nM
IC50 [29]: 50 nM
IC50 (SK-OV-3): 70 nM
IC50 (SF-268): 70 nM
IC50 (NCI-H460): 50 nM
IC50 (RKO [30]): > 9000 nM
IC50 (RKO [31]): 30 nM
IC50 (MDR): 170 nM
IC50 (L1210 [32]): 340 nM
IC50 (L1210 [33]): 680 nM
IC50 (P388 [34]): 50 nM
IC50 (P388 [35]): 220 nM
Activity (Mus musculus [36]): 106%
Activity (Mus musculus [37]): 111%
Activity (Mus musculus [38]): 83%
Activity [39]: 24.6%
Activity [40]: 25.3%
Activity [41]: 25.9%
Activity [42]: 24.5%
Activity [43]: 26.5%
IC50 (cells): 130 nM

CC[C@]1(O)C[C@H]2CN(CCc3c([nH]c4ccccc34)[C@@](C(=O)OC)(c3cc4c(cc3OC)N(C=O)[C@H]3[C@@](O)(C(=O)OC)[C@H](OC(C)=O)[C@]5(CC)C=CCN6CC[C@]43[C@@H]65)C2)C1 [VINCRISTINE]
Activity [1]: 7.2%
Activity [2]: 4.8%
Activity [3]: 5.9%
Activity [4]: 11.1%
Activity [5]: 11.7%
Activity [6]: 17.2%
Activity [7]: 65.8%
Activity [8]: 86.7%
Activity [9]: 92.6%
Activity [10]: 95.1%
Activity [11]: 93.8%
Activity [12]: 61.2%
Activity [13]: 64.5%
Activity [14]: 53.7%
Activity [15]: 6.5%
Activity [16]: 0.5%
Activity [17]: 1%
Activity [18]: 0.2%
Activity [19]: 0.2%
EC50 [21]: 2.4 nM
Activity [39]: 27.7%
Activity [40]: 24%
Activity [41]: 28.3%
Activity [42]: 26%
Activity [43]: 13.1%

COc1ccc(/C=C2/c3ccccc3C(=O)c3ccsc32)c(OC)c1O
IC50 (K562 [20]): 80 nM
Activity (Tubulin (Homo sapiens) [25]): 0.29 µM
Activity (Tubulin (Homo sapiens) [26]): inactive
IC50 (Tubulin): 500 nM
IC50 [29]: 190 nM
IC50 (SK-OV-3): 40 nM
IC50 (SF-268): 50 nM
IC50 (NCI-H460): 280 nM
IC50 (RKO [30]): > 9000 nM
IC50 (RKO [31]): 40 nM
IC50 (MDR): 190 nM
IC50 (L1210 [32]): 130 nM
IC50 (L1210 [33]): 170 nM
IC50 (P388 [34]): 140 nM
IC50 (P388 [35]): 160 nM
IC50 (cells): 180 nM
